Data set [1] is described as follows: melting temperature; fluorescence melt of hairpins on a sequencing array, two-state fit, raised by 9.35 °C to match UV melts. The settings on record: sodium 0.088 M. An outline of the steps:
(§1)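 Melting temperature and folding enthalpy were derived from bootstrapped two-state fits. The fitted temperatures were raised by 9.35 °C to agree with UV melts, and four replicates were combined by inverse variance. The underlying data were Cy3 fluorescence images of library hairpins, with annealed Cy3 and quencher oligos, on a sequenced MiSeq flow cell in 50 mM Na-HEPES pH 8.0, 25 mM NaCl, taken in 2.5 °C steps up to 60 °C, normalised to pre-quench Cy3 and to control constructs.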

A short description of data set [2]: folding enthalpy; higher = less favourable; fluorescence melt of hairpins on a sequencing array, two-state fit. The settings on record: sodium 0.088 M. An outline of the steps:
as §1

GCACACGGAAACACGTGC ((((..(....)..)))): the Tm in data set [1] was determined as 40.2 °C. The folding enthalpy in data set [2] is -22.5 kcal/mol.

As for GCAGAGCGAAAGCTGTGC (((.(((....))).))), the Tm in data set [1] is 59 °C. In data set [2], the folding enthalpy was -44.2 kcal/mol.

Turning to GGCCACCGAAAGGTGCC (((.(((....)))))), the Tm in data set [1] was 60.8 °C. The folding enthalpy in data set [2] was -15.8 kcal/mol.

Turning to GATTCCGAAAGGATAATC ((((((....)))..))), the Tm in data set [1] was 31.8 °C. Also, in data set [2], the folding enthalpy is -15.5 kcal/mol.

Regarding GACAAGCGAAAGCTGGTC (((.(((....))).))), the Tm in data set [1] stood at 56.4 °C. The folding enthalpy in data set [2] is -32.4 kcal/mol.

As to GGTATCGGAAACGATGTC (..((((....))))..), the Tm in data set [1] came to 31.9 °C. Besides, the folding enthalpy in data set [2] is -18.5 kcal/mol.

In the case of GATCCTATTAGGATC ((((((...)))))), the Tm in data set [1] worked out at 53.4 °C. Also, the folding enthalpy in data set [2] was -34.6 kcal/mol.

Take GAACCGGGAAACCAGTTC ((((.((....)).)))): in data set [1], the Tm was 36.5 °C. Also, the folding enthalpy in data set [2] is -26.2 kcal/mol.

With GAGCGCGAAAGCGAGCTC ((((((....)))..))), in data set [1], the Tm amounted to 58.3 °C. In addition, in data set [2], the folding enthalpy was -20.9 kcal/mol.

With GCGCGTCGAAAGACCCGC (((.(((....))).))), the Tm in data set [1] was 55.8 °C. Besides, in data set [2], the folding enthalpy was -37.3 kcal/mol.

In the case of GGCGGGGGAAACCCCACC ((.((((....)))).)), the Tm in data set [1] was determined as 56.1 °C. In data set [2], the folding enthalpy was -27.7 kcal/mol.

In the case of GGAAGCGAAAGCTCTTCC ((((((....)))..))), the Tm in data set [1] stood at 43 °C. The folding enthalpy in data set [2] was -18.9 kcal/mol.

For GAAACCGAAAGGTTATTC ((((((....)))..))), the Tm in data set [1] was 29.6 °C. Further, the folding enthalpy in data set [2] was -12.4 kcal/mol.

For GATCCTACTAAGGATC ((((((....)))))), in data set [1], the Tm was found to be 52.5 °C. For the same sequence, the folding enthalpy in data set [2] was -35.1 kcal/mol.

Take GATGCCGAAAGGCATATC ((((((....)))..))): the Tm in data set [1] is 55.7 °C. The folding enthalpy in data set [2] was -11 kcal/mol.

For GACACAGAAATGTGTC ((((((....)))))), in data set [1], the Tm came to 56.5 °C. In addition, the folding enthalpy in data set [2] was -28.5 kcal/mol.

In the case of GGAACAGGAAACTGTCCC ((.((((....)))).)), the Tm in data set [1] worked out at 39.9 °C. In data set [2], the folding enthalpy is -23.1 kcal/mol.

Turning to GTGGGCGAAAGCCTACAC ((((((....)))..))), the Tm in data set [1] turned out to be 55.1 °C. Moreover, in data set [2], the folding enthalpy was -11.9 kcal/mol.

Take GCGATCGGAAACGATCAC (.(((((....))))).): the Tm in data set [1] turned out to be 46.5 °C. Moreover, the folding enthalpy in data set [2] is -14.7 kcal/mol.

Consider GTCAATCGAAAGATGGAC (((.(((....))).))), for which the Tm in data set [1] turned out to be 49.2 °C. Moreover, the folding enthalpy in data set [2] is -25.5 kcal/mol.

As to GTCTGGGGAAACCCAGAC (((((((....))))))), in data set [1], the Tm came to 68.5 °C. The folding enthalpy in data set [2] is -37.6 kcal/mol.

Consider GCTGCGCGAAAGCGTTGC ((..(((....)))..)), for which the Tm in data set [1] came to 56.7 °C. For the same sequence, the folding enthalpy in data set [2] was -18.9 kcal/mol.

With GACGGAGGAAACTCCGTC (((((((....))))))), the Tm in data set [1] was found to be 67.8 °C. Further, in data set [2], the folding enthalpy is -36.1 kcal/mol.

Take GATCCGTATCGGATC ((((((...)))))): the Tm in data set [1] came to 57.3 °C. The folding enthalpy in data set [2] is -30.3 kcal/mol.

With GACTCCGAAAGGATTGTC ((((((....)))..))), the Tm in data set [1] is 36.8 °C. Further, in data set [2], the folding enthalpy was -16.3 kcal/mol.

For the sequence GGAACGCGAAAGCGATCC (((.(((....))).))), the Tm in data set [1] is 59 °C. Besides, the folding enthalpy in data set [2] was -27.4 kcal/mol.

GTGGTCGAAAGACTCAC ((((((....))).))): the Tm in data set [1] is 46.2 °C. Besides, the folding enthalpy in data set [2] is -19.6 kcal/mol.

In the case of GTATACGAAAGTATTAC ((((((....))).))), the Tm in data set [1] came out at 32.8 °C. The folding enthalpy in data set [2] was -13.9 kcal/mol.

As to GGTACTGGAAACAGCACC (((.(((....))).))), the Tm in data set [1] was 43.9 °C. For the same sequence, the folding enthalpy in data set [2] was -29.3 kcal/mol.

Turning to GAGGAACGAAAGTTTCTC (((.(((....))).))), the Tm in data set [1] was found to be 49.9 °C. In data set [2], the folding enthalpy was -35.9 kcal/mol.

For the sequence GCCACGCGAAAGCGACGC ((..(((....)))..)), in data set [1], the Tm came out at 39.8 °C. The folding enthalpy in data set [2] is -11.8 kcal/mol.

Regarding GCCGTCGAAAGACTTGGC ((((((....)))..))), in data set [1], the Tm came to 50.5 °C. Besides, in data set [2], the folding enthalpy is -17.2 kcal/mol.

Regarding GGGCCTGGAAACAGGTCC ((.((((....)))).)), the Tm in data set [1] stood at 65 °C. Further, the folding enthalpy in data set [2] is -36.4 kcal/mol.

Turning to GCGCGGCGAAAGCTGTGC ((.(.((....)).).)), the Tm in data set [1] was determined as 65.2 °C. In addition, the folding enthalpy in data set [2] was -32.2 kcal/mol.

With GGCCGGGGAAACCCAGCC (((.(((....))).))), the Tm in data set [1] was determined as 51.7 °C. For the same sequence, the folding enthalpy in data set [2] was -42.6 kcal/mol.

Regarding GCGAAAACGAAAGTTCGC (((..(((....)))))), in data set [1], the Tm worked out at 51.6 °C. For the same sequence, the folding enthalpy in data set [2] was -30.4 kcal/mol.

Regarding GATCGGTCTCCGATC ((((((...)))))), the Tm in data set [1] came to 57.4 °C. Besides, the folding enthalpy in data set [2] was -43.1 kcal/mol.
